Assay results published in ChEMBL document CHEMBL2157969, “Chalcone inhibitors of the NorA efflux pump in Staphylococcus aureus whole cells and enriched everted membrane vesicles” (Bioorg Med Chem, 2012).
Calls of active or inactive are those of the source. The rule behind the calls is not given here.

How the values were obtained:
[1] = biological target: T1, Quinolone resistance protein NorA (Staphylococcus aureus) (UniProt P0A0J7); assay: Inhibition of Staphylococcus aureus SA-1199B NorA expressed in Escherichia coli DH10B assessed as inhibition of Hoechst 33342 dye efflux at 10 uM after 150 to 160 secs by spectrofluorometric analysis in presence of 50 uM Mg2+
T1 sequence (whole entry): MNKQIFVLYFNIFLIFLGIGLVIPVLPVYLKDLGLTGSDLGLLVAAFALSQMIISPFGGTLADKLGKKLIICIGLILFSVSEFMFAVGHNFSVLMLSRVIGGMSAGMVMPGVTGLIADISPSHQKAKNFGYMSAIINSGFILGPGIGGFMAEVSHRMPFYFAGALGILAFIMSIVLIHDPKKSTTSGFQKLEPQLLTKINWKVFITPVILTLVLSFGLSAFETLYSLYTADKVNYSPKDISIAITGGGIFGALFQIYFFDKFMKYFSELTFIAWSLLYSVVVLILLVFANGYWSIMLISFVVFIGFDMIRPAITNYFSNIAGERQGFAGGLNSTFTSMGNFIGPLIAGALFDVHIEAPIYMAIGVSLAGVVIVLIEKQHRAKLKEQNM
Method in brief: (§1)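 Everted membrane vesicles from E. coli DH10B carrying pTrcHis2C-norA, made by French press with 0.1 mM PMSF and 0.1 mg/mL DNase; pTrc99A vesicles serve as control. Vesicles at 80 µg protein/mL in 50 mM potassium HEPES, 8.5 mM NaCl, 2 mM MgCl₂, pH 7.2. Hoechst 33342 added, then Mg²⁺-ATP to energise, inhibitor at 150–160 s.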

[2] = biological target: T1, Quinolone resistance protein NorA (Staphylococcus aureus); assay: Inhibition of Staphylococcus aureus SA-1199B NorA expressed in Escherichia coli DH10B assessed as inhibition of Hoechst 33342 dye efflux at 10 uM by spectrofluorometric analysis in presence of 50 uM Mg2+; method in brief: as §1

In the case of `CC(C)[C@@H]1NC(=O)[C@H](C)OC(=O)[C@@H](C(C)C)NC(=O)[C@@H](C(C)C)OC(=O)[C@H](C(C)C)NC(=O)[C@H](C)OC(=O)[C@@H](C(C)C)NC(=O)[C@@H](C(C)C)OC(=O)[C@H](C(C)C)NC(=O)[C@H](C)OC(=O)[C@@H](C(C)C)NC(=O)[C@@H](C(C)C)OC1=O`, the inhibition [1] is reported as “Active” and the inhibition [2] is reported as “Active”.
